An excerpt weighted towards active compounds, which were near 1.9% of everything screened.
NOD2 RIPK2 PPI – NOD2-RIPK2 protein interaction inhibition; O43353; CHO BLA complementation NOD2-RIPK2, CCF4 ratio; inhibition, % at 4.98 µM; actives 0.38% (n = 360,000); AID 624267; in the data active = inhibition above about 21%;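 also: 0% = vehicle only and 100% = reference blocker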
NTR1 agonist – activates human neurotensin receptor 1; P30989; NTR1-U2OS beta-arrestin-GFP spot imaging, agonist mode; activation, % at 20 µM; actives 0.17% (n = 330,000); AID 493036;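 active = activation at or above 40% of the spot to cytoplasm intensity ratio, with at least 20 cells analyzed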;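 also: 0% = DMSO without peptide and 100% = 100 nM NTR1 peptide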
TLR4-MyD88 BLA – TLR4-MyD88 interaction inhibition in cells. actives 0.18% (n = 200,000). HeLa CL3-4 TLR4/MyD88 BLA complementation, FRET ratio. O00206+Q99836. inhibition, % at 8.4 µM; in the data active = inhibition above about 25%;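 also: 0% = vehicle and 100% = reference inhibitor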
TLR9-MyD88 block – inhibitors of human TLR9-MyD88 binding; Q9NR96+Q99836; CHO BLA complementation TLR9-MyD88, CCF4 FRET ratio; inhibition, % at 4.98 µM; actives 0.21% (n = 340,000); AID 504734;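 active = inhibition above the mean over all tested compounds plus 3 SD, cut at about 21% in these data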;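 also: 0% = DMSO only wells and 100% = clavulanate BLA inhibitor control wells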
MC4R antag cAMP – antagonists of human melanocortin 4 receptor (MC4R); P32245; MC4R-expressing cells, MTII-stimulated cAMP, LANCE TR-FRET; inhibition, % at 6.5 µM; actives 0.48% (n = 360,000);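 active = inhibition above its plate's cutoff, the mean of tested wells on that plate plus 3 SD, cut at about 29% in these data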;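 also: 0% = Melanotan II alone and 100% = Melanotan II plus saturating MCL0020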
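Assay system: human MC4R-expressing U2OS cells; reagent: Melanotan II stimulation of cells; dosing: 6.5 µM single dose; timing: compound 30 min, challenge 1 h, detection 1 h; signal: TR-FRET cAMP assay; replicates: one well per compound, no replicates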
MC4R barr agon – human MC4R agonism via beta-arrestin; actives 0.98% (n = 360,000); AID 540308; U2OS MC4R beta-arrestin complementation, luminescence; percent of melanotan II response, DMSO zero; activation, % at 8.9 µM; P32245;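 active = activation above a per-plate cutoff, the mean activation of sample wells on that plate plus 3 SD, cut at about 8% in these data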
MC4R barr ag – human MC4R beta-arrestin agonism confirmation | actives 31% (n = 2,400) | shares compounds with MC4R barr agon | activation, % at 8.9 µM | AID 602192 | U2OS MC4R beta-arrestin recruitment, luminescence; scaled DMSO 0%, Melanotan II 100%;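 active = mean activation across replicates above the hit cutoff set in the earlier primary screen, cut at about 8% in these data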
MOR DOR agonist – OPRM1-OPRD1 heterodimer agonism counter-screen. activation, % at 9.2 µM. shares compounds with MC4R barr agon. U2OS PathHunter beta-arrestin, beta-gal luminescence; percent of deltorphin B response, DMSO zero. actives 5.8% (n = 2,400);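 active = mean activation across replicates exceeds the hit threshold derived in the earlier primary screen, cut at about 18% in these data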;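 also: 100% = deltorphin B at 0.9 µM final and 0% = DMSO alone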
Target sequence (P35372 whole entry, looked up): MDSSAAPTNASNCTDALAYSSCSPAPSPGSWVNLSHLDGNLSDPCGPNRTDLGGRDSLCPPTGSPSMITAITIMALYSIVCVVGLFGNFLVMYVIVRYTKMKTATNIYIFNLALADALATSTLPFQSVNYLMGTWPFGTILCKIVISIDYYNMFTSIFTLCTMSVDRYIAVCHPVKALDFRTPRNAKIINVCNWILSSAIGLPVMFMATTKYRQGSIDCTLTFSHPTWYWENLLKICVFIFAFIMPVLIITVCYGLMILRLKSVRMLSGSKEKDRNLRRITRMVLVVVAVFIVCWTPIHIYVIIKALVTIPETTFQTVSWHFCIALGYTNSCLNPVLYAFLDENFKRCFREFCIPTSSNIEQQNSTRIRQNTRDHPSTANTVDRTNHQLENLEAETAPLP
Target sequence (P41143 whole entry, looked up): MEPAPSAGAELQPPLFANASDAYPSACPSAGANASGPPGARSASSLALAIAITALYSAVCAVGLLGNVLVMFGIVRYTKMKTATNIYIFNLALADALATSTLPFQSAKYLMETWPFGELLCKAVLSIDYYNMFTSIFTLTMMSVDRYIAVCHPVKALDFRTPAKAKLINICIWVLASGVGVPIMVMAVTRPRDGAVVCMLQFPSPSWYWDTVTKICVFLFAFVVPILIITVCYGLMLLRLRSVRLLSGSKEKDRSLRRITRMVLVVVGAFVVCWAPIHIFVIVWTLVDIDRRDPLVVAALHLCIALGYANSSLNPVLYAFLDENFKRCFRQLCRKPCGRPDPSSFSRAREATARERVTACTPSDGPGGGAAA
Numbers without * were called inactive; x = no result shown.

SMILES	NOD2 RIPK2 PPI	NTR1 agonist	TLR4-MyD88 BLA	TLR9-MyD88 block	MC4R antag cAMP	MC4R barr agon	MC4R barr ag	MOR DOR agonist
Cc1ccc(NC(=O)CN(C)C(=O)c2sc3cc(Cl)ccc3c2Cl)cc1	-5.6	1.4	x	0.5	0.9	10.1*	2.3	5.5
COc1ccc(NC(=O)COC(=O)CCC2CCCCC2)cc1	4.4	0.3	x	-3.1	7.2	9.9*	-0.4	8.4
O=C(c1ccc(COc2ccc(Br)cc2)o1)N1N=C(C(F)F)CC1(O)C(F)F (stereo not drawn)	1.8	9.7	1.9	11.4	6.9	11.0*	22.3*	14.4
CCCc1c(C(=O)Nc2ccc(C(F)(F)F)cc2)cnn1-c1ccccc1	-16.1	0.5	x	1.0	-3.2	10.4*	-3.9	5.5
Cc1nc(SCc2nc3ccccc3[nH]2)c2oc3cc([N+](=O)[O-])ccc3c2n1	-14.3	3.4	x	1.7	-0.5	-2.9	x	x
CCOc1ccc(OCc2ccc(C(=O)N3N=C(C(F)F)CC3(O)C(F)F)o2)cc1 (stereo not drawn)	7.5	0.1	2.9	-4.7	3.2	8.2	x	x
O=C(CC(=O)Nc1ccc(Cl)cc1Cl)Nc1ccc(Cl)cc1Cl	4.5	-0.6	x	1.7	5.7	11.4*	3.2	3.1
O=C(Nc1ccc(C(F)(F)F)cc1-c1ccccc1)c1ccccc1	-0.3	-1.0	-1.5	-11.6	-4.5	12.9*	1.7	4.3
COc1ccccc1-c1cc(NC(C)=O)c2ncc(-c3cccc(C(F)(F)F)c3)n2c1	-0.2	x	x	x	9.9	24.6*	21.9*	3.7
CC1(c2ccccc2)CC(C)(C)N2C(=O)C3(C(C#N)=C(N)Oc4cc(O)ccc43)c3cccc1c32 (stereo not drawn)	-3.2	36.7	-6.6	-1.2	15.5	6.1	x	x
CC(=O)c1cccc(Oc2ncccn2)c1	-2.9	0.9	x	-1.6	12.2	1.0	x	x
COc1cc(SC)ccc1C(=O)OC(C)C(=O)NC1CCCC1 (stereo not drawn)	-2.4	x	6.0	8.1	5.1	-1.8	x	x
COc1ccc(C(=O)COC(=O)c2c(-c3ccccc3)noc2C)c(OC)c1	-6.3	1.8	x	-10.5	7.0	13.8*	-0.2	1.9
CCOc1ccc(-n2nnnc2SCC(=O)c2ccccc2)cc1	6.0	3.4	1.2	-14.0	10.3	16.0*	-2.8	1.6
COc1ccc(/C=N\NC(=O)c2ccccc2F)cc1COc1ccc(F)cc1F	9.2	6.9	x	8.7	-16.0	-2.6	x	x
CCSc1nnc(NC(=O)c2cccc3ccccc23)s1	-5.2	0.6	10.8	9.0	4.2	14.4*	6.0	3.8
N#C/C(=C\c1cn(CCOc2ccccc2F)c2ccccc12)C(=O)NCc1cccs1	-5.0	1.6	-11.5	6.5	10.1	10.4*	25.7*	7.8
CC1CCCC(C)N1C(=O)Cn1cc(C#N)c2ccccc21 (stereo not drawn)	-13.9	1.2	-9.5	x	-6.4	-0.1	x	x
CC1Cc2c([nH]c(=O)n(-c3ccccc3)c2=O)O1 (stereo not drawn)	-3.7	x	x	1.8	6.7	-1.4	x	x
O=C(Nc1ccc(-c2nnc(-c3ccco3)o2)cc1)C(c1ccccc1)c1ccccc1	-0.8	2.4	0.0	4.6	12.8	22.7*	3.6	7.1
COc1ccc(/C=N/Nc2nc(-c3cccc(S(=O)(=O)N4CCCC4)c3)cs2)cc1OC	-8.9	-0.1	-4.0	-9.5	7.6	0.8	x	x
COc1ccc(C(=O)Nc2cc(-c3ccc(C)cc3)no2)cc1	-18.3	0.0	x	-0.7	-1.4	9.8*	-2.0	5.3
